Screening data from PubChem.
Efflux pump inh = inhibitors of Candida antifungal efflux pumps expressed in yeast; hit rate 0.44% among 330,000; inhibition, % at 10 µM; S. cerevisiae Candida pump triplex, Nile Red efflux;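 active = plate passing quality check with inhibition over a set limit, or well fluorescence over plate mean plus 4 SD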;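 note: Nile Red retained in pooled yeast measured as flow cytometry median fluorescence; 0% = buffer negative control and 100% = Enniatin B positive control; higher means more Nile Red kept so more efflux inhibition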
AHR activator = activates the human aryl hydrocarbon receptor | AHR-responsive luciferase reporter cells, luminescence | activation, % at 5 µM | hit rate 2.5% among 320,000 | AID 2796; in the data active = activation above about 47%;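 note: 0% = vehicle wells and 100% = reference agonist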
Target sequence (P35869 whole entry, looked up): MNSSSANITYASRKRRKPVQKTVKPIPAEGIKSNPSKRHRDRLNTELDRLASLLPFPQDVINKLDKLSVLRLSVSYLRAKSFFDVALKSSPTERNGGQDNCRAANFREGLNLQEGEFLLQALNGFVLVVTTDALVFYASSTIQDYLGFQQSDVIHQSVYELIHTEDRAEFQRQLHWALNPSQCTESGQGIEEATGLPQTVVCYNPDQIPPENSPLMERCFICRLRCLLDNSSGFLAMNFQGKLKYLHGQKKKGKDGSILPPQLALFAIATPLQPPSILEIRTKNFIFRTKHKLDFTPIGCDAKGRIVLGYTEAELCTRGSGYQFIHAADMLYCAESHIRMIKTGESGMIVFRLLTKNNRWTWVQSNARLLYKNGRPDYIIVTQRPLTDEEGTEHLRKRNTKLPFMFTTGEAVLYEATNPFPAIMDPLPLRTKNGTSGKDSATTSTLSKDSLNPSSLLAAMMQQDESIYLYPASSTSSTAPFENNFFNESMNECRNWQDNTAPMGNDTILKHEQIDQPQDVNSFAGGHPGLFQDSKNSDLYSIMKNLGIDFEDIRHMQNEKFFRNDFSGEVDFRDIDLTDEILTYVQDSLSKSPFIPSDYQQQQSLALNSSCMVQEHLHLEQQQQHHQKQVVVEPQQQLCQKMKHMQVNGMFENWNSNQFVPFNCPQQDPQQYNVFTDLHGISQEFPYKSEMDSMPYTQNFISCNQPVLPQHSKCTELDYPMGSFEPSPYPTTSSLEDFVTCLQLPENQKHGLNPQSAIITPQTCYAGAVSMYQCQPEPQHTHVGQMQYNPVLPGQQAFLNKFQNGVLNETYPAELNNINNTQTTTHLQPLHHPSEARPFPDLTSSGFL
TbMetRS inhib = blocks T. brucei methionyl-tRNA synthetase activity | purified T. brucei MetRS, ATP depletion, Kinase-Glo luminescence | inhibition, % at 11.9 µM | hit rate 0.4% among 360,000 | AID 624268;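 active = inhibition above a per-plate cutoff of the control wells' mean inhibition plus 3 SD, cut at about 5.5% in these data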;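 note: 0% = DMSO wells median and 100% = median of wells with control inhibitor compound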
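Material: T. brucei methionyl-tRNA synthetase, purified; reagent: substrates ATP, L-methionine and bulk Escherichia coli tRNA; dosing: 11.9 µM single point; timing: 15 min plus 2 h at 25 °C; detection: luminescence of leftover ATP; evaluation: % inhibition; control set: DMSO-only wells as low control; replicates: singlicate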
TAG inh = triacylglycerol accumulation inhibition. hit rate 0.66% among 230,000. H9c2 cells, Nile Red lipid (TAG) fluorescence; cells loaded with 200 µM oleic acid. inhibition, % at 12.5 µM;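 active = pattern-corrected inhibition of lipid staining of at least 50% with the nuclear-stain viability signal not falling by more than 50%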;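 note: 0% = DMSO wells and 100% = triacsin C control wells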
SMARCA2 activ = activators of SMARCA2 function. MG213 cells, MMTV-luciferase reporter, dexamethasone, overnight. activation, % at 9.1 µM. hit rate 1% among 370,000. AID 652017; in the data active = activation above about 7.8%;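 note: 0% = vehicle wells and 100% = reference activator wells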
An asterisk follows results filed as active; nt = not tested or not shown. Sampled rows, rich in hits. Any-hit rate of the full collection: about 4.1%.

SMILES	Efflux pump inh	AHR activator	TbMetRS inhib	TAG inh	SMARCA2 activ
COc1ccc(Nc2nc(-c3sc(NC(C)=O)nc3C)cs2)cc1	0	7	nt	nt	nt
CCOC(=O)[C@@]12CCCC=C1N(CCc1ccc(Cl)cc1)C(=O)[C@H]2CC(=O)N1CCC(c2ccccc2)CC1	nt	nt	nt	nt	-1
Cc1nn2c(N)c(-c3ccccc3)cnc2c1-c1ccc(Cl)cc1	0	64*	0	nt	5
Cc1[nH]c2ccccc2c1C(=O)COc1ccccc1F	0	63*	0	-15	3
CC(=O)c1ccc(N=Nc2ccc(C)cc2)cc1	nt	nt	0	23	4
COC(=O)c1[nH]c2ccc(Br)cc2c1NC(=O)CN1CCCc2ccccc21	0	48*	0	11	-7
Cc1ccc(NC(=S)N/N=C2\CC(C)(C)Oc3ccc(O)cc32)cc1	0	70*	0	nt	-1
COc1ccc(/C(C)=N/NC(=O)c2ccccc2N)cc1	0	11	-1	6	7.9*
O=c1c2ccccc2[nH]c(=S)n1CCCn1ccnc1	0	68*	0	nt	-1
CC1(C)CC(NCc2ccccc2)=CC(=S)N1	nt	nt	0	nt	nt
CCCC[C@@H]1C(=O)N2N=Cc3ccccc3[C@H]2N2N=Cc3ccccc3[C@@H]12	nt	nt	nt	nt	1
COc1ccc(Nc2nc(N)c([N+](=O)[O-])c(NCCO)n2)cc1	0	21	0	13	0
CSc1nc(/C=C2\C=Nc3ccccc32)c(O)n1C	0	51*	2	nt	6
COc1ccc(CN(CCN2CCOCC2)C(=O)c2cc(F)cc(F)c2)cc1OC	nt	nt	nt	nt	4
Cc1cc(C)c(S(=O)(=O)Nc2cc(SCC(=O)O)c(O)c3ccccc23)cc1C	0	61*	nt	nt	nt
O=C(Nc1c(-c2ccccc2)nc2ccccn12)c1ccccc1	0	3	-1	nt	-3
C[C@H]1CN([C@@H](C)CO)C(=O)c2c(c3ccccc3n2C)-c2ccccc2CO[C@H]1CN(C)C(=O)Nc1cccc(F)c1	nt	nt	nt	nt	-3
CC(C)(C)c1csc(N/N=C/c2ccc(O)cc2)n1	0	72*	-1	nt	0
Cc1sc2nc(CSc3ccc([N+](=O)[O-])cc3)[nH]c(=O)c2c1C	0	47*	nt	nt	nt
O=C(Nc1nc2nccc(-c3ccccc3)n2n1)C(Cl)(Cl)Cl	0	54*	0	nt	2
COc1cc2c(cc1NC(=O)c1ccncc1)oc1ccccc12	0	64*	0	nt	nt
COc1ccc(/C=N/Nc2ccc([N+](=O)[O-])cc2)cc1Cn1cc([N+](=O)[O-])cn1	0	69*	-1	-19	3
COc1ccc(Cl)cc1Nc1nc(-c2sc(NC(=O)CC(C)C)nc2C)cs1	0	38	1	23	0
Cc1cc(/C=C2/C(=O)N(C)C(=S)N2C)ccc1N1CCCC1	0	63*	0	nt	5
O=C(CN1CCCc2ccccc21)N/N=C/c1ccccc1O	0	47*	1	nt	-2
SMILES	Efflux pump inh	AHR activator	TbMetRS inhib	TAG inh	SMARCA2 activ
O=C(N/N=C/c1cccnc1)c1cc(-c2cccs2)nc2ccccc12	0	76*	0	nt	-1
CCc1ccc2nc(Nc3nc(COC)cc(=O)[nH]3)nc(C)c2c1	0	-5	-1	nt	-1
Clc1ccc(NCc2nnc3n2CCCCC3)cc1	0	5	0	nt	-2
CC1CCN(CCOCCOc2ccc(Br)cc2Cl)CC1	0	1	1	nt	-5
O=C(Nc1cccc(-c2nc3cccnc3s2)c1)c1ccc(Cl)nc1	0	68*	0	5	1
Cc1ccc(C(=O)NC2CCCCN(C)C2=O)c(C)c1 (centres undefined)	nt	nt	nt	nt	2
CC(NCc1ccco1)C(=O)N1CCN(c2cccc(C(F)(F)F)c2)CC1 (centres undefined)	nt	nt	nt	nt	-2
Cc1cc(Cl)cc(C)c1OCCn1ccnc1	0	10	2	nt	-3
COc1ccc(/C(=N\O)c2ncc(C(F)(F)F)cc2Cl)cc1	0	-2	0	-46	-6
Oc1cccc(Nc2nc(-c3ccccc3)nc3ccccc23)c1	0	20	-1	nt	-1
N#C/C(=C\c1cccc2ccccc12)c1nn(-c2ccccc2)c(N)c1C#N	0	56*	nt	nt	nt
COC(=O)C1=C(C)N(Cc2ccccc2)C(=NCc2ccccc2)N[C@H]1c1cccc(F)c1	0	1	0	92*	-1
Cc1ccc(-c2cc(C(=O)N/N=C/c3c(C)nn(C)c3C)c3ccccc3n2)cc1C	0	61*	-1	-13	-1
CCOc1ccccc1NC(=O)c1ccc(C(=O)Nc2ccccc2OCC)nc1	0	72*	0	nt	-1
O=C(Nc1ccc(F)cc1)N[C@@H]1C[C@@H]2O[C@H](CO)CC[C@@H]2O[C@@H]1CCc1ccc(C2=CCCC2)cc1	nt	nt	nt	nt	-3
O=C(NC1CCc2ccccc21)c1cc(COc2cncc(Cl)c2)on1 (centres undefined)	0	55*	0	-2	0
COc1ccc(Cl)cc1C(=O)NCCN(C)C	0	1	-1	-20	-3
COCCCn1cc(CN2CC=CS2(=O)=O)nn1	nt	nt	nt	nt	1
O=[N+]([O-])c1cccc(-c2ccc(/C=N/NC(=S)Nc3ccccc3)o2)c1	0	65*	1	nt	-1
NNC(=O)CSc1cccc2cccnc12	0	17	0	nt	-1
CCN1CCCC1CN(Cc1cc2ccc(C)cc2[nH]c1=O)C(=S)Nc1cccc(OC)c1 (centres undefined)	0	59*	1	nt	0
O=C(NCCO)C1(C(=O)C2CC2)CC(c2ccccn2)=NO1 (centres undefined)	nt	nt	nt	nt	-4
CCOc1ccc2[nH]c3c(NCCO)ncnc3c2c1	0	nt	0	nt	-1
CCOC(=O)C1CSCCS(=O)(=O)N1Cc1ccccc1F (centres undefined)	nt	nt	nt	nt	-5
O=C(COc1ccc2c(c1)OCO2)NC12CC3CC(CC(C3)C1)C2	0	55*	0	17	0
SMILES	Efflux pump inh	AHR activator	TbMetRS inhib	TAG inh	SMARCA2 activ
O=C(NCCCNC(=O)c1ccccn1)c1ccccn1	0	-1	0	13	-1
Cc1cc(N/C=C\c2nnnn2-c2ccccc2)no1	0	69*	1	nt	3
O=C(O)/C=C\c1cc2c(cc1[N+](=O)[O-])OCO2	0	5	-1	3	-2
CC(=O)c1c(C)[nH]c(C(=O)CSc2nnc(C)s2)c1C	0	68*	0	-3	0
N#CCC[C@H]1CC[C@]2(CCCN(C(=O)c3ccco3)C2)O1	nt	nt	nt	nt	-2
CN(C)CCNc1nc2sc3c(c2c(=O)n1CCc1ccccc1)CCCCC3	0	5	0	80*	4
COc1cccc(OC)c1C(=O)Nc1sc2c(c1C#N)CCC2	0	54*	-1	8	-2
COc1ccc(CN=C2NN=C(c3ccc(Cl)cc3)CS2)cc1	0	3	-1	0	-1
COc1ccc(-c2ccc(/C=C3/C(=N)N4C=CSC4=NC3=O)o2)c([N+](=O)[O-])c1	0	49*	1	nt	4
O=C(c1cc2c(c(-c3cccc(-c4ccc(F)cc4)c3)n1)[C@H](CCO)N(C(=O)c1ccc3c(c1)OCO3)C2)N1CCOCC1	nt	nt	0	nt	-1
COc1cc2cnc(-c3ccsc3)cc2cc1OC	0	49*	0	-2	3
